The text below walks through data of ChEMBL document CHEMBL3739273, “Synthesis, biological activity evaluation and molecular docking studies of novel coumarin substituted thiazolyl-3-aryl-pyrazole-4-carbaldehydes” (Bioorg Med Chem Lett, 2015).

In brackets after ≈: the same amount, converted by molar mass. Activity calls are given as the source filed them. The calls are words filed in the database; no cut-off is given here.

Assay [1] deals with Escherichia coli. Put plainly: Antibacterial activity against Escherichia coli ATCC 8739 assessed as growth inhibition at 100 ug/ml after 24 hrs by agar well diffusion method. The class given is functional. In short, it runs like this: (§1)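 Agar well diffusion. Compounds were tested at 10, 20, 100, 200 and 300 µg/mL, and the zone of inhibition was measured in mm. Gentamycin sulfate was the reference drug.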

A further assay concerns HeLa. Put plainly: Anticancer activity against human HeLa cells assessed as cell viability after 48 hrs by MTT assay. It counts as functional, cell-based. In short, it runs like this: (§2)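 MTT cytotoxicity assay in human DU-145 prostate, MCF-7 breast and HeLa cervical cancer cell lines. Doxorubicin was the reference drug.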
The subject of assay [2] is Staphylococcus aureus. Put plainly: Bactericidal activity against methicillin-resistant Staphylococcus aureus NCTC 13616 after 24 hrs. It counts as functional. Conditions: NCTC 13616, 24 h, read-out: MBC99.9. The method in brief:
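MBC determined by a standard MBC protocol run alongside the MIC determination. Gentamycin sulfate and ampicillin served as reference drugs.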

The subject of assay [3] is Klebsiella pneumoniae. The assay can be described thus: Antibacterial activity against Klebsiella pneumoniae ATCC 43816 after 24 hrs by microtiter plate method. It counts as functional. Conditions: ATCC 43816, 24 h. In short, it runs like this:
(§3)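 Test concentrations reported in µg/mL. Gentamycin sulfate and ampicillin were the reference drugs.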

Assay [4] deals with Escherichia coli. Put plainly: Bactericidal activity against Escherichia coli ATCC 8739 after 24 hrs. It counts as functional. Conditions: ATCC 8739, 24 h, read-out: MBC99.9. The method in brief: (§4)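 MBC determined by a standard MBC protocol alongside the MIC, with values in µg/mL. Gentamycin sulfate and ampicillin were the references.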
Assay [5] concerns Staphylococcus aureus. The assay can be described thus: Antibacterial activity against methicillin-resistant Staphylococcus aureus NCTC 13616 after 24 hrs by microtiter plate method. The conditions noted are these: NCTC 13616, 24 h. The class given is functional.
The target in the next assay is T1, Cytochrome P450 2A6 (Homo sapiens, UniProt P11509).
T1 sequence (P11509 whole entry): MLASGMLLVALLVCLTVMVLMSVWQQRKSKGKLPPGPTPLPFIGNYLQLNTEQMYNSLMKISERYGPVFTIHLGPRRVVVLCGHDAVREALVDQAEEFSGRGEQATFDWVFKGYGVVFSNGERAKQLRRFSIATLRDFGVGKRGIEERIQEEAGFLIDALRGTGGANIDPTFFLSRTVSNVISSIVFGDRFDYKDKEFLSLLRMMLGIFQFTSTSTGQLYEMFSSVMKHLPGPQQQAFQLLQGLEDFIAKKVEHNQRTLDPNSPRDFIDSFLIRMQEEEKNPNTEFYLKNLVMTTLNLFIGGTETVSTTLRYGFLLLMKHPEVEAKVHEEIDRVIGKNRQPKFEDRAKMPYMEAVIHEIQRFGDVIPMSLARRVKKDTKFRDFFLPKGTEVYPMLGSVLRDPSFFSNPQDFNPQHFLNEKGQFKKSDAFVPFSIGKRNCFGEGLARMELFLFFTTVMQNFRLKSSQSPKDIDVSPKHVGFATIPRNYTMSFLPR
Put plainly: Inhibition of human microsomal CYP2A6. It counts as ADME.

Assay [6] concerns Bacillus cereus. The assay can be described thus: Bactericidal activity against Bacillus cereus ATCC 14579 after 24 hrs. It counts as functional. The conditions noted are these: ATCC 14579, 24 h, read-out: MBC99.9. The method in brief: as §4
The subject of assay [7] is Bacillus cereus. The assay can be described thus: Antibacterial activity against Bacillus cereus ATCC 14579 after 24 hrs by microtiter plate method. The class given is functional. The conditions noted are these: ATCC 14579, 24 h. In short, it runs like this:
as §3

In assay [8] the test system is Klebsiella pneumoniae. The assay can be described thus: Antibacterial activity against Klebsiella pneumoniae ATCC 43816 assessed as growth inhibition at 100 ug/ml after 24 hrs by agar well diffusion method. The class given is functional. The method in brief:
as §1

Assay [9] in a line: Anticancer activity against human DU145 cells assessed as cell viability after 48 hrs by MTT assay. It counts as functional, cell-based. Conditions: DU-145, 48 h. In short, it runs like this:
as §2

Assay [10] deals with Bacillus spizizenii. The assay can be described thus: Antibacterial activity against Bacillus subtilis ATCC 6633 after 24 hrs by microtiter plate method. It counts as functional. Conditions: ATCC 6633, 24 h. The method in brief:
as §3

In assay [11] the test system is Proteus vulgaris. Put plainly: Bactericidal activity against Proteus vulgaris ATCC 13315 after 24 hrs. Conditions: ATCC 13315, 24 h, read-out: MBC99.9. The class given is functional. The method in brief:
as §4

Assay [12] concerns Bacillus spizizenii. Put plainly: Antibacterial activity against Bacillus subtilis ATCC 6633 assessed as growth inhibition at 100 ug/ml after 24 hrs by agar well diffusion method. It counts as functional, organism-based. In short, it runs like this: as §1
In assay [13] the test system is Bacillus cereus. Put plainly: Antibacterial activity against Bacillus cereus ATCC 14579 assessed as growth inhibition at 100 ug/ml after 24 hrs by agar well diffusion method. It counts as functional. In short, it runs like this:
as §1

Assay [14] concerns Proteus vulgaris. The assay can be described thus: Antibacterial activity against Proteus vulgaris ATCC 13315 assessed as growth inhibition at 100 ug/ml after 24 hrs by agar well diffusion method. It counts as functional. The method in brief: as §1
The test system of assay [15] is Proteus vulgaris. Put plainly: Antibacterial activity against Proteus vulgaris ATCC 13315 after 24 hrs by microtiter plate method. It counts as functional. Conditions: ATCC 13315, 24 h. The method in brief: as §3
In another assay the test system is MCF7. Put plainly: Anticancer activity against human MCF7 cells assessed as cell viability after 48 hrs by MTT assay. The class given is functional, cell-based. The conditions noted are these: MCF7, 48 h. In short, it runs like this:
as §2

Assay [16] relates to Klebsiella pneumoniae. Put plainly: Bactericidal activity against Klebsiella pneumoniae ATCC 43816 after 24 hrs. The class given is functional. The conditions noted are these: ATCC 43816, 24 h, read-out: MBC99.9. The method in brief: as §4
Assay [17] relates to Bacillus spizizenii. The assay can be described thus: Bactericidal activity against Bacillus subtilis ATCC 6633 after 24 hrs. The class given is functional. The conditions noted are these: ATCC 6633, 24 h, read-out: MBC99.9. In short, it runs like this: as §4
For assay [18], the system named is Escherichia coli. Put plainly: Antibacterial activity against Escherichia coli ATCC 8739 after 24 hrs by microtiter plate method. It counts as functional. The conditions noted are these: ATCC 8739, 24 h. The method in brief: as §3
The subject of assay [19] is Staphylococcus aureus. Put plainly: Antibacterial activity against methicillin-resistant Staphylococcus aureus NCTC 13616 assessed as growth inhibition at 100 ug/ml after 24 hrs by agar well diffusion method. The class given is functional, organism-based. In short, it runs like this: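 Agar well diffusion assay with compounds applied to wells at several concentrations, including the 100 level reported here. The zone of inhibition was measured in mm. Gentamycin sulfate was the standard drug.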

On to `COc1cccc2cc(-c3csc(-n4cc(C=O)c(-c5ccc(Cl)cc5)n4)n3)c(=O)oc12`, for which the “growth inhibition (GI)” value with Escherichia coli [1], with Klebsiella pneumoniae [8], in the assay on Bacillus spizizenii [12], with Bacillus cereus [13], in the assay with Proteus vulgaris [14] and in the assay on Staphylococcus aureus [19] was “Active” in each case. The half-inhibitory concentration (IC50) in the assay with HeLa was 41.9 µM; in [9], 38.2 µM; in the assay on MCF7, 71.7 µM. For the same compound, the MBC in the assay on Staphylococcus aureus [2] was 275 µg/mL (≈ 593 µM); in the assay with Escherichia coli [4], 185 µg/mL (≈ 399 µM); in the assay on Bacillus cereus [6] it was 250 µg/mL (≈ 539 µM); in the assay on Proteus vulgaris [11], 260 µg/mL (≈ 560 µM); in the assay with Klebsiella pneumoniae [16], 260 µg/mL (≈ 560 µM); in the assay on Bacillus spizizenii [17], 260 µg/mL (≈ 560 µM). Further, the minimal inhibitory concentration (MIC) is 129 µg/mL (≈ 278 µM) in the assay on Klebsiella pneumoniae [3]; 139 µg/mL (≈ 300 µM) in the assay on Staphylococcus aureus [5]; 126 µg/mL (≈ 272 µM) against Bacillus cereus [7]; 133 µg/mL (≈ 286 µM) against Bacillus spizizenii [10]; 132 µg/mL (≈ 285 µM) in the assay on Proteus vulgaris [15]; 125 µg/mL (≈ 270 µM) against Escherichia coli [18]. For the same compound, the affinity at Cytochrome P450 2A6, expressed as Ki, was 3.27 nM.
Consider `O=Cc1cn(-c2nc(-c3cc4ccccc4oc3=O)cs2)nc1-c1ccccc1`, for which the IC50 (in the assay on HeLa; in assay [9]; in the assay on MCF7) was over 100 µM each time. Also, the MBC with Staphylococcus aureus [2] is 300 µg/mL (≈ 751 µM); in the assay with Escherichia coli [4], 270 µg/mL (≈ 676 µM); in the assay with Bacillus cereus [6], 290 µg/mL (≈ 726 µM); with Proteus vulgaris [11] it was 200 µg/mL (≈ 501 µM); in the assay with Klebsiella pneumoniae [16] it was 225 µg/mL (≈ 563 µM); in the assay with Bacillus spizizenii [17], 260 µg/mL (≈ 651 µM). The MIC with Klebsiella pneumoniae [3] was 150 µg/mL (≈ 376 µM); against Staphylococcus aureus [5] it was 150 µg/mL (≈ 376 µM); in the assay with Bacillus cereus [7] it was 145 µg/mL (≈ 363 µM); against Bacillus spizizenii [10] it was 132 µg/mL (≈ 330 µM); against Proteus vulgaris [15], 133 µg/mL (≈ 333 µM); against Escherichia coli [18] it was 135 µg/mL (≈ 338 µM). This compound also yielded an inhibition constant Ki at Cytochrome P450 2A6 of 13 nM. Also, the “growth inhibition (GI)” value in the assay with Staphylococcus aureus [19] was “inactive”.
For `Cc1ccc(-c2nn(-c3nc(-c4cc5cc(Br)ccc5oc4=O)cs3)cc2C=O)cc1`, the “growth inhibition (GI)” value in the assay with Escherichia coli [1], in the assay on Klebsiella pneumoniae [8], with Bacillus spizizenii [12], in the assay on Bacillus cereus [13], with Proteus vulgaris [14] and with Staphylococcus aureus [19] was “Active” throughout. Besides, the concentration for half-maximal inhibition (IC50) was 14.1 µM in the assay with HeLa, 20.9 µM in assay [9] and 35.2 µM in the assay with MCF7. The MBC in the assay on Staphylococcus aureus [2] stood at 275 µg/mL (≈ 559 µM); in the assay with Escherichia coli [4], 270 µg/mL (≈ 548 µM); in the assay with Bacillus cereus [6] it was 250 µg/mL (≈ 508 µM); in the assay with Proteus vulgaris [11] it was 240 µg/mL (≈ 487 µM); with Klebsiella pneumoniae [16], 250 µg/mL (≈ 508 µM); in the assay with Bacillus spizizenii [17], 250 µg/mL (≈ 508 µM). Further, the MIC against Klebsiella pneumoniae [3] was determined as 124 µg/mL (≈ 252 µM); with Staphylococcus aureus [5], 138 µg/mL (≈ 280 µM); in the assay on Bacillus cereus [7] it was 126 µg/mL (≈ 256 µM); in the assay with Bacillus spizizenii [10], 125 µg/mL (≈ 254 µM); against Proteus vulgaris [15], 122 µg/mL (≈ 247 µM); with Escherichia coli [18], 135 µg/mL (≈ 273 µM). This compound registered an inhibition constant Ki on Cytochrome P450 2A6 of 1.54 nM.
In the case of `COc1cccc2c1C(=O)c1c(O)c3c(c(O)c1C2=O)C[C@@](O)(C(=O)CO)C[C@@H]3O[C@H]1C[C@H](N)[C@H](O)[C@H](C)O1` [DOXORUBICIN], the IC50 was found to be 3.92 µM with HeLa and 2.49 µM in [9].
In the case of `COc1cccc2cc(-c3csc(-n4cc(C=O)c(-c5ccc(C)cc5)n4)n3)c(=O)oc12`, the half-maximal inhibitory concentration (IC50) came to 28.2 µM with HeLa, 31.4 µM in assay [9] and 42.6 µM in the assay on MCF7. Besides, the MBC in the assay on Staphylococcus aureus [2] was found to be 300 µg/mL (≈ 676 µM); in the assay with Escherichia coli [4], 260 µg/mL (≈ 586 µM); in the assay on Bacillus cereus [6], 275 µg/mL (≈ 620 µM); in the assay with Proteus vulgaris [11], 285 µg/mL (≈ 643 µM); with Klebsiella pneumoniae [16], 300 µg/mL (≈ 676 µM); in the assay with Bacillus spizizenii [17], 300 µg/mL (≈ 676 µM). In addition, the MIC against Klebsiella pneumoniae [3] is 150 µg/mL (≈ 338 µM); with Staphylococcus aureus [5] it was 150 µg/mL (≈ 338 µM); against Bacillus cereus [7], 136 µg/mL (≈ 307 µM); against Bacillus spizizenii [10] it was 150 µg/mL (≈ 338 µM); against Proteus vulgaris [15] it was 142 µg/mL (≈ 320 µM); in the assay on Escherichia coli [18], 133 µg/mL (≈ 299 µM). The compound also came in with a Ki at Cytochrome P450 2A6 of 1.93 nM. For the same compound, the “growth inhibition (GI)” value in the assay with Staphylococcus aureus [19] is “inactive”.
